The values below come from ChEMBL document CHEMBL4425094, “Novel Benzo[a]quinolizidine Analogs Induce Cancer Cell Death through Paraptosis and Apoptosis” (J Med Chem, 2016).

Each structure is given as a SMILES string. The source made the active and inactive calls. No cut-off for these calls is given here.

Test [1] deals with PC-3. Kind of test: Induction of morphological changes in human PC3 cells assessed as formation of massive cytoplasmic vacuoles at 1 uM after 12 hrs by confocal microscopic analysis. The class given is functional, cell-based.
For the next test, the system named is HeLa. Description: Cytotoxicity against human HeLa cells assessed as cell growth inhibition after 24 hrs by MTT assay. The test is classed as functional, cell-based. The method, boiled down: (§1)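 Cells seeded 24 h in RPMI 1640 + 10% FBS. RWPE-1 was kept in K-SFM with bovine pituitary extract and EGF. Cells then exposed to compounds for 24 h at 37 °C, 5% CO2, with DMSO vehicle and docetaxel as positive control. MTT added for 4 h, absorbance read at 570 nm. Triplicate runs, IC50 reported as mean of three experiments.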
Background: Formazan colour is commonly taken as a measure of viable cells.

The subject of the next test is MDA-MB-231. Kind of test: Cytotoxicity against human MDA-MB-231 cells assessed as cell growth inhibition after 24 hrs by MTT assay. The test is classed as functional, cell-based. The settings on record: MDA-MB-231, 24 h. The method, boiled down:
as §1

A further test relates to K562. Kind of test: Cytotoxicity against human K562 cells assessed as cell growth inhibition after 24 hrs by MTT assay. The test is classed as functional, cell-based. Conditions: K562, 24 h. Put shortly: as §1
In a further test the test system is DU-145. Kind of test: Cytotoxicity against human DU145 cells assessed as cell growth inhibition after 24 hrs by MTT assay. The test is classed as functional, cell-based. The settings on record: DU-145, 24 h. Put shortly: as §1
Test [2] has as its system PC-3. Description: Cytotoxicity against human PC3 cells assessed as cell growth inhibition after 24 hrs by MTT assay. The class given is functional, cell-based. The settings on record: PC-3, 24 h. Put shortly: as §1
In a further test the test system is MCF7. Kind of test: Cytotoxicity against human MCF7 cells assessed as cell growth inhibition after 24 hrs by MTT assay. The test is classed as functional, cell-based. The settings on record: MCF7, 24 h. Put shortly: as §1
The test system of the next test is RWPE-1. Description: Cytotoxicity against human RWPE1 cells assessed as cell growth inhibition after 24 hrs by MTT assay. The test is classed as cell-based. The settings on record: RWPE-1, 24 h. Put shortly: as §1

For the molecule `C[C@@H]1C[C@@H](O)C[C@H]2c3cc(OCc4ccc(Br)cc4)c(OCc4ccc(Br)cc4)cc3CCN12`, in the test with PC-3 [1], the outcome was Active. Further, the IC50 (usually the concentration that inhibits the measured activity by half) in the test on HeLa was 1.16 µM; in the test on MDA-MB-231 it was 0.88 µM; with K562 it was 1.22 µM; with DU-145 it was 2.58 µM; with PC-3 [2], 1.24 µM; with MCF7, 1.29 µM.
Regarding `C[C@@H]1C[C@H](O)C[C@H]2c3cc(OCc4cc(C(F)(F)F)cc(C(F)(F)F)c4)c(OCc4cc(C(F)(F)F)cc(C(F)(F)F)c4)cc3CCN12`, the result in the test with PC-3 [1] was Active. For the same molecule, the IC50 was determined as 2.84 µM in the test with HeLa; 0.56 µM in the test on MDA-MB-231; 1.15 µM in the test with K562; 1.87 µM in the test with DU-145; 2.32 µM in the test with RWPE-1; 0.68 µM in the test with PC-3 [2]. The IC50 with MCF7 is 1.87 µM.
Consider `C[C@@H]1C[C@@](C)(O)C[C@H]2c3cc(OCc4cccc(F)c4)c(OCc4cccc(F)c4)cc3CCN12`, for which the outcome with PC-3 [1] was Active. In addition, the IC50 with HeLa was 0.96 µM; in the test with MDA-MB-231, 0.59 µM; in the test with K562, 1.01 µM; in the test with DU-145, 2.14 µM; with RWPE-1, 1.86 µM; with PC-3 [2], 0.41 µM. In addition, the IC50 in the test on MCF7 turned out to be 0.47 µM.
`COc1ccc([C@@H]2C[C@@H](O)C[C@H]3c4cc(OCc5cc(C)cc(C)c5)c(OCc5cc(C)cc(C)c5)cc4CCN23)cc1OC`: the outcome in the test on PC-3 [1] was Active. Besides, the IC50 worked out at 3.05 µM in the test with HeLa; 0.97 µM with MDA-MB-231; 3.95 µM in the test on K562; 4.53 µM with DU-145; 3.04 µM with RWPE-1; 1.15 µM in the test with PC-3 [2]. In addition, in the test with MCF7, the IC50 turned out to be 1.32 µM.
`Cc1cc(C)cc(COc2cc3c(cc2OCc2cc(C)cc(C)c2)[C@@H]2C[C@](C)(O)C[C@@H](C)N2CC3)c1`: the result in the test on PC-3 [1] was Active. For the same molecule, the IC50 with HeLa was 1.25 µM; with MDA-MB-231, 2.35 µM; in the test with K562 it was 1.46 µM; in the test on DU-145 it was 1.95 µM; with RWPE-1, 4.77 µM; in the test on PC-3 [2] it was 0.89 µM. Also, in the test with MCF7, the concentration for half-maximal inhibition (IC50) is 0.5 µM.
For the molecule `C[C@@H]1C[C@@](C)(O)C[C@H]2c3cc(OCc4cc(C(F)(F)F)cc(C(F)(F)F)c4)c(OCc4cc(C(F)(F)F)cc(C(F)(F)F)c4)cc3CCN12`, the outcome with PC-3 [1] was Active. For the same molecule, the IC50 in the test with HeLa worked out at 1.21 µM; in the test with MDA-MB-231 it was 0.53 µM; in the test with K562 it was 1.84 µM; in the test with DU-145, 2.24 µM; in the test with RWPE-1 it was 2.57 µM; in the test with PC-3 [2] it was 0.61 µM. The IC50 in the test with MCF7 was 0.81 µM.
Consider `O=C1C[C@@H](c2ccccc2)N2CCc3cc(O)c(O)cc3[C@@H]2C1` (relative stereo), for which the IC50 in the test with HeLa, in the test on MDA-MB-231, in the test with K562, with DU-145, in the test with RWPE-1 and with PC-3 [2] was above 20 µM throughout. In the test with MCF7, the IC50 was above 20 µM.
As for `O[C@H]1C[C@@H](c2ccccc2)N2CCc3ccccc3[C@@H]2C1`, the IC50 in the test with HeLa, with MDA-MB-231, with K562, in the test with DU-145, in the test on RWPE-1 and in the test on PC-3 [2] was above 20 µM throughout. In addition, the IC50 in the test on MCF7 is above 20 µM.
Consider `CCCCCCCCCCCCCCCCOc1cc2c(cc1OCCCCCCCCCCCCCCCC)[C@@H]1C[C@H](O)C[C@@H](C)N1CC2`, for which the IC50 with HeLa, in the test on MDA-MB-231, with K562, in the test with DU-145, in the test with RWPE-1 and in the test with PC-3 [2] was above 20 µM each time. In addition, the IC50 in the test with MCF7 is above 20 µM.
Consider `O=C1C[C@@H](c2ccccc2)N2CCc3ccc(OCc4ccccc4)cc3[C@@H]2C1` (relative stereo), for which the IC50 in the test with HeLa, in the test on MDA-MB-231, in the test with K562, in the test with DU-145, with RWPE-1 and in the test on PC-3 [2] was above 20 µM throughout. Besides, in the test with MCF7, the IC50 was above 20 µM.
Consider `O=C1C[C@@H](c2ccc(-c3ccccc3)cc2)N2CCc3cc(OCc4ccccc4)c(OCc4ccccc4)cc3[C@@H]2C1` (relative stereo), for which the IC50 in the test on HeLa, in the test with MDA-MB-231, in the test on K562, in the test with DU-145, with RWPE-1 and with PC-3 [2] was above 20 µM each time. Also, the IC50 with MCF7 was above 20 µM.
Consider `Oc1cc2c(cc1O)[C@@H]1C[C@H](O)C[C@@H](c3ccccc3)N1CC2`, for which the IC50 with HeLa, in the test with MDA-MB-231, in the test with K562, in the test with DU-145, in the test on RWPE-1 and in the test on PC-3 [2] was above 20 µM in each case. For the same molecule, the IC50 in the test on MCF7 is above 20 µM.
In the case of `O=C1C[C@@H](c2ccccc2)N2CCc3cc(OCc4ccccc4)ccc3[C@@H]2C1` (relative stereo), the IC50 in the test with HeLa, in the test with MDA-MB-231, with K562, in the test on DU-145, in the test on RWPE-1 and in the test on PC-3 [2] was above 20 µM throughout. The IC50 with MCF7 is above 20 µM.
For the molecule `O[C@@H]1C[C@@H](c2ccccc2)N2CCc3ccc(OCc4ccccc4)cc3[C@@H]2C1`, the IC50 with HeLa, in the test on MDA-MB-231, in the test with K562, in the test with DU-145, with RWPE-1 and in the test on PC-3 [2] was above 20 µM throughout. Besides, the IC50 in the test with MCF7 was above 20 µM.
In the case of `COc1ccc([C@@H]2C[C@H](O)C[C@H]3c4cc(OCc5ccccc5)c(OCc5ccccc5)cc4CCN23)cc1`, the IC50 with HeLa, in the test with MDA-MB-231, with K562, in the test on DU-145, in the test with RWPE-1 and in the test on PC-3 [2] was above 20 µM each time. Moreover, in the test with MCF7, the IC50 is above 20 µM.
As for `CCCCCC[C@@H]1C[C@H](O)C[C@H]2c3cc(OCc4ccccc4)c(OCc4ccccc4)cc3CCN12`, the IC50 with HeLa, with MDA-MB-231, in the test on K562, with DU-145, in the test on RWPE-1 and with PC-3 [2] was above 20 µM throughout. Moreover, the IC50 in the test with MCF7 was above 20 µM.
Regarding `COc1ccc([C@@H]2C[C@H](O)C[C@H]3c4cc(OCc5cc(F)cc(F)c5)c(OCc5cc(F)cc(F)c5)cc4CCN23)cc1OC`, the IC50 in the test with HeLa, in the test on MDA-MB-231, in the test on K562, in the test with DU-145, in the test with RWPE-1 and with PC-3 [2] was above 20 µM each time. Further, the IC50 in the test with MCF7 was above 20 µM.
Turning to `COc1ccc([C@@H]2C[C@@H](O)C[C@H]3c4cc(OCc5cc(F)cc(F)c5)c(OCc5cc(F)cc(F)c5)cc4CCN23)cc1OC`, the IC50 in the test with HeLa turned out to be 4.67 µM; in the test with MDA-MB-231, 1.3 µM; in the test with K562, 3.92 µM; in the test with DU-145, 3.96 µM; with RWPE-1 it was 2.24 µM; in the test on PC-3 [2] it was 1.71 µM. Besides, the IC50 in the test with MCF7 was 3.52 µM.
With `CC1(C)CC(=O)C[C@H]2c3cc(OCc4ccccc4)c(OCc4ccccc4)cc3CCN21`, the IC50 in the test with HeLa, in the test with MDA-MB-231, in the test on K562, with DU-145, in the test with RWPE-1 and with PC-3 [2] was above 20 µM in each case. Also, the IC50 in the test on MCF7 was above 20 µM.
On to `C[C@]1(O)C[C@@H](c2ccccc2)N2CCc3cc(OCc4ccccc4)c(OCc4ccccc4)cc3[C@@H]2C1`, for which the IC50 with HeLa, in the test on MDA-MB-231, in the test with K562, in the test on DU-145, in the test with RWPE-1 and in the test with PC-3 [2] was above 20 µM throughout. In the test with MCF7, the IC50 is above 20 µM.
For `COc1cc2c(cc1OC)[C@@H]1CC(=O)C[C@@H](c3ccccc3)N1CC2` (relative stereo), the IC50 in the test on HeLa, in the test on MDA-MB-231, with K562, in the test with DU-145, in the test on RWPE-1 and with PC-3 [2] was above 20 µM in each case. Moreover, in the test on MCF7, the IC50 is above 20 µM.
Turning to `C[C@@H]1CC(=O)C[C@H]2c3cc(OCc4ccc(C(C)(C)C)cc4)c(OCc4ccc(C(C)(C)C)cc4)cc3CCN12` (relative stereo), the IC50 with HeLa, in the test with MDA-MB-231, in the test on K562, in the test with DU-145, with RWPE-1 and with PC-3 [2] was above 20 µM in each case. In addition, in the test on MCF7, the IC50 was above 20 µM.
As for `COc1cc2c(cc1OC)[C@@H]1C[C@@H](O)C[C@@H](c3ccccc3)N1CC2`, the IC50 in the test on HeLa, in the test with MDA-MB-231, in the test with K562, in the test on DU-145, with RWPE-1 and in the test on PC-3 [2] was above 20 µM in each case. For the same molecule, the 50% inhibitory concentration (IC50) in the test with MCF7 was above 20 µM.
As for `O=C1C[C@@H](c2ccc([N+](=O)[O-])cc2)N2CCc3cc(OCc4ccccc4)c(OCc4ccccc4)cc3[C@@H]2C1`, the half-inhibitory concentration (IC50) in the test on HeLa, in the test on MDA-MB-231, in the test on K562, with DU-145, in the test with RWPE-1 and in the test on PC-3 [2] was above 20 µM throughout. In addition, the IC50 in the test on MCF7 is above 20 µM.
